From ChEMBL document CHEMBL1933016, “Hydroxycoumarins as selective MAO-B inhibitors” (Bioorg Med Chem Lett, 2012)

Experiments:
[1] = target: T1, Amine oxidase [flavin-containing] A (Homo sapiens, UniProt P21397); assay: Inhibition of human recombinant MAOA expressed in baculovirus-infected BTI insect cells assessed as conversion of p-tyramine into p-hydroxyphenyl-acetaldehyde at 100 uM after 15 mins by fluorimetric assay; details: 0.25 h
T1 sequence (P21397 whole entry): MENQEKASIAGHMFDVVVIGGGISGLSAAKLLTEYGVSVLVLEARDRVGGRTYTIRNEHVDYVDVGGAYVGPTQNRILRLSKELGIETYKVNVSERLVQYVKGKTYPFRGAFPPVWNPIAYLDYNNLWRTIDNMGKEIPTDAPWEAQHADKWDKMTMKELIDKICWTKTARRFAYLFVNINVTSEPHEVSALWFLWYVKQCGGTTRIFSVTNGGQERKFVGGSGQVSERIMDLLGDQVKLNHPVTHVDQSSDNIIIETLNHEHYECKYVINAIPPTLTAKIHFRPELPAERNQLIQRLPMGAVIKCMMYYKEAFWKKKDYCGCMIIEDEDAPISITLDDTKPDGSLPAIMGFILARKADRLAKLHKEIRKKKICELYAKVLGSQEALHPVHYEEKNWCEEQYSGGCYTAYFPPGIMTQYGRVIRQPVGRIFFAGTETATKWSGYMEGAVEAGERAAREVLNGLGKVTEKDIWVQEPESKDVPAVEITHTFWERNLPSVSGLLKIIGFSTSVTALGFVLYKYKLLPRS
Summary of the method: (§1)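 Recombinant hMAO-A or hMAO-B was adjusted to the same velocity (165 pmol p-tyramine/min; specific activity 150 nmol/min/mg for A, 22 for B). Enzyme and drug in 0.05 M sodium phosphate pH 7.4 were preincubated 15 min at 37 °C. Amplex Red, 1 U/mL HRP and 1 mM p-tyramine (final) were added, and resorufin fluorescence was read at 37 °C. Values were background-subtracted against enzyme-free blanks with vehicle controls.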

[2] = target: T2, Amine oxidase [flavin-containing] B (Homo sapiens, UniProt P27338); assay: Inhibition of human recombinant MAOB expressed in baculovirus-infected BTI insect cells assessed as using transformed p-tyramine at 100 uM after 15 mins by fluorimetric assay; details: 0.25 h; summary of the method: as §1
T2 sequence (P27338 whole entry): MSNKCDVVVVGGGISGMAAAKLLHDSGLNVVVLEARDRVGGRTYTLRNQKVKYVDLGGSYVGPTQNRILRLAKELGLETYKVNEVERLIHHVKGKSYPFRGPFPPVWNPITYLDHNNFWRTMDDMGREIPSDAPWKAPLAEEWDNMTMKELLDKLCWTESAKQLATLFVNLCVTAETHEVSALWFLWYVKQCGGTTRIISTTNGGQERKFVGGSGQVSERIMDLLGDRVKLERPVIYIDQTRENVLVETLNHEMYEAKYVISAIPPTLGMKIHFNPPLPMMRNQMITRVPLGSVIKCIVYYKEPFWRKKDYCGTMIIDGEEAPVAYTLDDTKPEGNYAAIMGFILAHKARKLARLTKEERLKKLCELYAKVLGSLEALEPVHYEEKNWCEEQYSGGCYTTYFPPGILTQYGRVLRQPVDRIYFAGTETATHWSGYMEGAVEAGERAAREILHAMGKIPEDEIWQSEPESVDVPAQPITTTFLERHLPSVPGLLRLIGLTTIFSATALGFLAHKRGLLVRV

[3] = target: T2, Amine oxidase [flavin-containing] B; assay: Inhibition of human recombinant MAOB expressed in baculovirus-infected BTI insect cells assessed as using transformed p-tyramine after 15 mins by fluorimetric assay; type: single protein
Homo sapiens = species on record: Homo sapiens; assay: Selectivity index, ratio of IC50 for human recombinant MAOA to IC50 for human recombinant MAOB
Summary of the method: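 The index is IC50(MAO-A)/IC50(MAO-B) from the fluorimetric Amplex Red/p-tyramine assay on recombinant human isoforms.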

SMILES	inhibition (INH) [1]	inhibition (INH) [2]	IC50 [3] [µM]	Ratio IC50 (Homo sapiens)
COc1ccc(-c2c(O)c3ccccc3oc2=O)cc1Cl	Not Active			
O=c1oc2ccccc2c(O)c1-c1ccccc1	Not Active	Not Active		
COc1ccc(-c2c(O)c3cc(C)ccc3oc2=O)cc1	Not Active		32	> 3.1
COc1ccc(-c2c(O)c3cc(Cl)ccc3oc2=O)cc1Cl	Not Active		2.79	> 36
COc1ccc(-c2c(O)c3cc(Cl)ccc3oc2=O)cc1	Not Active	Not Active		
COc1ccc(-c2c(O)c3cc(C)ccc3oc2=O)cc1Cl	Not Active		42.7	> 2.3
COc1ccc(-c2c(O)c3ccccc3oc2=O)cc1	Not Active		69.6	> 1.4
